Assay results from ChEMBL document CHEMBL4312029, “Structure-activity relationship studies and in vitro and in vivo anticancer activity of novel 3-aroyl-1,4-diarylpyrroles against solid tumors and hematological malignancies” (Eur J Med Chem, 2020).
Active and inactive are the calls of the source. No cut-off for these calls is given here.

Legend:
Tubulin = assay: Inhibition of tubulin polymerization (unknown origin) incubated for 15 mins followed by GTP addition and measured for 20 mins by spectrophotometry; assay type: protein-complex assay, Homo sapiens
In short: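 Tubulin assembly assay with tubulin at 10 µM. IC50 for inhibition of polymerization; run in duplicate or triplicate.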

MCF7 = assay: Cytotoxicity against human MCF7 cells assessed as reduction in cell growth incubated for 96 hrs by MTT assay; assay type: functional, cell-based; conditions: MCF7, 96 h
In short: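 Growth inhibition of human breast carcinoma cells, reported as IC50; run in duplicate or triplicate.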

Tubulin (Homo sapiens) = Tubulin (Homo sapiens) (UniProt P68371+Q9H4B7+P0DPH7+P68366+Q13509+Q71U36+P04350+Q3ZCM7+P07437+P68363+Q9BQE3+Q6PEY2+Q13885+Q9BVA1+Q9BUF5); assay: Inhibition of [3H]colchicine binding to tubulin (unknown origin) at 5 uM incubated for 10 mins by DEAE-cellulose filter method relative to control; assay type: protein-complex assay
KU812 cell line = assay: Cytotoxicity against human KU812 cells expressing IM- sensitive wild type Bcr/Abl assessed as reduction in cell viability incubated for 48 hrs by MTT assay; assay type: functional, cell-based; conditions: KU812, 48 h
[1] = Cytotoxicity against human LAMA84-s cells expressing IM-sensitive wild type Bcr/Abl assessed as reduction in cell viability incubated for 48 hrs by MTT assay; assay type: functional, cell-based
[2] = Cytotoxicity against IM resistant human LAMA84-r cells assessed as reduction in cell viability incubated for 48 hrs by MTT assay; assay type: functional, cell-based
KBM5 [3] = assay: Cytotoxicity against human KBM5 cells expressing IM- sensitive wild type Bcr/Abl assessed as reduction in cell viability incubated for 48 hrs by MTT assay; assay type: functional, cell-based; conditions: KBM5, 48 h
KBM5 [4] = assay: Cytotoxicity against human KBM5 cells expressing IM-resistant Bcr/Abl T315I mutant assessed as reduction in cell viability incubated for 48 hrs by MTT assay; assay type: functional, cell-based; conditions: KBM5, 48 h
[5] = (§1) Cytotoxicity against human U343MG cells assessed as reduction in cell viability incubated for 72 hrs by MTS assay; assay type: functional, cell-based; conditions: U-343MG
In short: (§2)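 Increasing concentrations applied to glioblastoma and neuroblastoma lines to give dose-response viability curves; cytotoxic IC50 from triplicate experiments. Incubation 48 h, except U343MG at 72 h.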

Homo sapiens [6] = species: Homo sapiens; assay: as §1; assay type: functional, cell-based; in short: as §2
U-87 MG = assay: Cytotoxicity against human U87MG cells assessed as reduction in cell viability incubated for 48 hrs by MTS assay; assay type: functional, cell-based, U-87MG ATCC; conditions: for inhibition: U-87MG ATCC; in short: as §2
T98G = assay: Cytotoxicity against human T98G cells assessed as reduction in cell viability incubated for 48 hrs by MTS assay; assay type: functional, cell-based; in short: as §2
[7] = Cytotoxicity against human SK-N-BE cells assessed as reduction in cell viability incubated for 48 hrs by MTT assay; assay type: functional, cell-based; in short: as §2
[8] = Cytotoxicity against human SK-N-BE(2)C cells assessed as reduction in cell viability incubated for 48 hrs by MTT assay; assay type: functional, cell-based; in short: as §2
HCT-116 = assay: Cytotoxicity against human HCT116 cells assessed as reduction in cell viability incubated for 48 hrs by MTT assay; assay type: functional, cell-based; conditions: for IC50: HCT-116, 48 h
HT-29 = assay: Cytotoxicity against human HT-29 cells assessed as reduction in cell viability incubated for 48 hrs by MTT assay; assay type: functional, cell-based; conditions: for IC50: HT-29, 48 h
SW480 = assay: Cytotoxicity against human SW480 cells assessed as reduction in cell viability incubated for 48 hrs by MTT assay; assay type: functional, cell-based; conditions: for IC50: SW480, 48 h
SW-620 = assay: Cytotoxicity against human SW620 cells assessed as reduction in cell viability incubated for 48 hrs by MTT assay; assay type: functional, cell-based; conditions: for IC50: SW-620, 48 h
T-24 [9] = assay: Cytotoxicity against human T24 cells assessed as reduction in cell viability incubated for 48 hrs by MTT assay; assay type: functional, cell-based; conditions: T-24, 48 h
PBMC = assay: Cytotoxicity against human PBMC assessed as cell viability by MTT assay; assay type: cell-based
T-24 [10] = assay: Antitumor activity against human T24 cells xenografted in BALB/c nu/nu mouse assessed as reduction in tumor volume at 20 mg/kg, ip administered every 2 days for 40 days and measured on day 40; assay type: functional, organism-based
In short: (§3)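 T24 or ES-2 cells injected on the backs of nude mice; saline-treated control group. Mice euthanized on Day 40, tumors excised, and tumor volume and weight measured.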

T-24 [11] = assay: Antitumor activity against human T24 cells xenografted in BALB/c nu/nu mouse assessed as reduction in tumor weight at 20 mg/kg, ip administered every 2 days for 40 days and measured on day 40; assay type: functional, organism-based; in short: as §3
Homo sapiens [12] = assay: Antitumor activity against human ES2 cells xenografted in BALB/c nu/nu mouse assessed as reduction in tumor volume at 20 mg/kg, ip administered every 2 days for 40 days and measured on day 40; assay type: functional, organism-based; in short: as §3
Homo sapiens [13] = assay: Antitumor activity against human ES2 cells xenografted in BALB/c nu/nu mouse assessed as reduction in tumor weight at 20 mg/kg, ip administered every 2 days for 40 days and measured on day 40; assay type: functional, organism-based; in short: as §3
T-24 [14] = assay: Antitumor activity against human T24 cells xenografted in BALB/c nu/nu mouse assessed as reduction in Ki67 expression in tumor tissue at 20 mg/kg, […] days for 40 days and measured on day 40 by immunofluorescence analysis; assay type: functional, organism-based
In short: (§4)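 Nude mice bearing back tumors from injected T24 or ES-2 cells, treated versus saline controls. Tumors collected on Day 40 and marker expression in tumor tissue assessed by immunofluorescence staining.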

T-24 [15] = assay: Antitumor activity against human T24 cells xenografted in BALB/c nu/nu mouse assessed as reduction in CD31 expression in tumor tissue at 20 mg/kg, ip administered every 2 days for 40 days and measured on day 40 by immunofluorescence analysis; assay type: functional, organism-based; in short: as §4
T-24 [16] = assay: Antitumor activity against human T24 cells xenografted in BALB/c nu/nu mouse assessed as reduction in Bcl2 expression in tumor tissue at 20 mg/kg, ip administered every 2 days for 40 days and measured on day 40 by immunofluorescence analysis; assay type: functional, organism-based; in short: as §4
T-24 [17] = assay: Antitumor activity against human T24 cells xenografted in BALB/c nu/nu mouse assessed as increase in caspase 9 expression in tumor tissue at 20 mg/kg, ip administered every 2 days for 40 days and measured on day 40 by immunofluorescence analysis; assay type: functional, organism-based; in short: as §4
T-24 [18] = assay: Antitumor activity against human T24 cells xenografted in BALB/c nu/nu mouse assessed as increase in caspase 3 expression in tumor tissue at 20 mg/kg, ip administered every 2 days for 40 days and measured on day 40 by immunofluorescence analysis; assay type: functional, organism-based; in short: as §4
T-24 [19] = assay: Antitumor activity against human T24 cells xenografted in BALB/c nu/numouse assessed as increase in Bax expression in tumor tissue at 20 mg/kg, ip administered every 2 days for 40 days and measured on day 40 by immunofluorescence analysis; assay type: functional, organism-based; in short: as §4
Homo sapiens [20] = assay: Antitumor activity against human ES2 cells xenografted in BALB/c nu/nu mouse assessed as reduction in Ki67 expression in tumor tissue at 20 mg/kg, ip administered every 2 days for 40 days and measured on day 40 by immunofluorescence analysis; assay type: functional, organism-based; in short: as §4
Homo sapiens [21] = assay: Antitumor activity against human ES2 cells xenografted in BALB/c nu/nu mouse assessed as reduction in CD31 expression in tumor tissue at 20 mg/kg, ip administered every 2 days for 40 days and measured on day 40 by immunofluorescence analysis; assay type: functional, organism-based; in short: as §4
Homo sapiens [22] = assay: Antitumor activity against human ES2 cells xenografted in BALB/c nu/nu mouse assessed as reduction in Bcl2 expression in tumor tissue at 20 mg/kg, ip administered every 2 days for 40 days and measured on day 40 by immunofluorescence analysis; assay type: functional, organism-based; in short: as §4
Homo sapiens [23] = assay: Antitumor activity against human ES2 cells xenografted in BALB/c nu/nu mouse assessed as increase in caspase 9 expression in tumor tissue at 20 mg/kg, ip administered every 2 days for 40 days and measured on day 40 by immunofluorescence analysis; assay type: functional, organism-based; in short: as §4
Homo sapiens [24] = assay: Antitumor activity against human ES2 cells xenografted in BALB/c nu/nu mouse assessed as increase in caspase 3 expression in tumor tissue at 20 mg/kg, ip administered every 2 days for 40 days and measured on day 40 by immunofluorescence analysis; assay type: functional, organism-based; in short: as §4
Homo sapiens [25] = assay: Antitumor activity against human ES2 cells xenografted in BALB/c nu/nu mouse assessed as increase in Bax expression in tumor tissue at 20 mg/kg, ip administered every 2 days for 40 days and measured on day 40 by immunofluorescence analysis; assay type: functional, organism-based; in short: as §4

Q: With `COc1cc(C(=O)c2cn(-c3ccc(F)cc3)cc2-c2ccc(N)cc2)cc(OC)c1OC` as the compound, how does the IC50 (Tubulin) read?
A: 500 nM

Q: What about the IC50 (MCF7) of the same compound?
A: 12 nM

Q: And the inhibition (Tubulin (Homo sapiens))?
A: 90%

Q: And the IC50 (KU812 cell line)?
A: 18 nM

Q: And the IC50 [1]?
A: 20 nM

Q: And the IC50 [2]?
A: 22 nM

Q: And the IC50 (KBM5 [3])?
A: 25 nM

Q: And the IC50 (KBM5 [4])?
A: 26 nM

Q: And the Emax [5]?
A: 37.1%

Q: What about the IC50 [5] of the same compound?
A: 20 to 20.1 nM

Q: And the inhibition (Homo sapiens [6])?
A: Dose-dependent effect

Q: What about the Emax (U-87 MG) of the same compound?
A: 32%

Q: What about the IC50 (U-87 MG) of the same compound?
A: 45.8 to 46 nM

Q: And the inhibition (U-87 MG)?
A: Dose-dependent effect

Q: And the Emax (T98G)?
A: 31%

Q: What about the IC50 (T98G) of the same compound?
A: 21.8 to 22 nM

Q: And the inhibition (T98G)?
A: Dose-dependent effect

Q: And the IC50 [7]?
A: 288 nM

Q: What about the IC50 [8] of the same compound?
A: 178 nM

Q: And the inhibition (HCT-116)?
A: Dose-dependent effect

Q: What about the IC50 (HCT-116) of the same compound?
A: 36 nM

Q: What about the inhibition (HT-29) of the same compound?
A: Dose-dependent effect

Q: What about the IC50 (HT-29) of the same compound?
A: 35 nM

Q: What about the inhibition (SW480) of the same compound?
A: Dose-dependent effect

Q: And the IC50 (SW480)?
A: 167 nM

Q: What about the inhibition (SW-620) of the same compound?
A: Dose-dependent effect

Q: What about the IC50 (SW-620) of the same compound?
A: 47 nM

Q: And the IC50 (T-24 [9])?
A: 48 nM

Q: And the Activity (PBMC)?
A: Non-Toxic

Q: Which results are given for `COc1cc(C(=O)c2cn(-c3cccc(N)c3)cc2-c2ccc(N)cc2)cc(OC)c1OC`?
A: IC50 (Tubulin): 470 nM; IC50 (MCF7): 14 nM; inhibition (Tubulin (Homo sapiens)): 92%; IC50 (KU812 cell line): 8 nM; IC50 [1]: 10 nM; IC50 [2]: 12 nM; IC50 (KBM5 [3]): 14 nM; IC50 (KBM5 [4]): 16 nM; Emax [5]: 36.3%; IC50 [5]: 11.9 to 12 nM; inhibition (Homo sapiens [6]): Dose-dependent effect; Emax (U-87 MG): 32%; IC50 (U-87 MG): 30.9 to 31 nM; inhibition (U-87 MG): Dose-dependent effect; Emax (T98G): 41.3%; IC50 (T98G): 36.6 to 37 nM; inhibition (T98G): Dose-dependent effect; IC50 [7]: 221 nM; IC50 [8]: 56 nM; inhibition (HCT-116): Dose-dependent effect; IC50 (HCT-116): 27 nM; inhibition (HT-29): Dose-dependent effect; IC50 (HT-29): 51 nM; inhibition (SW480): Dose-dependent effect; IC50 (SW480): 48 nM; inhibition (SW-620): Dose-dependent effect; IC50 (SW-620): 28 nM; IC50 (T-24 [9]): 12 nM; inhibition (T-24 [10]): Active; inhibition (T-24 [11]): Active; inhibition (Homo sapiens [12]): Active; inhibition (Homo sapiens [13]): Active; inhibition (T-24 [14]): Active; inhibition (T-24 [15]): Active; inhibition (T-24 [16]): Active; Activity (T-24 [17]): Active; Activity (T-24 [18]): Active; Activity (T-24 [19]): Active; inhibition (Homo sapiens [20]): Active; inhibition (Homo sapiens [21]): Active; inhibition (Homo sapiens [22]): Active; Activity (Homo sapiens [23]): Active; Activity (Homo sapiens [24]): Active; Activity (Homo sapiens [25]): Active; Activity (PBMC): Non-Toxic
